The text below walks through data of ChEMBL document CHEMBL2021837, “A novel series of l-2-benzyloxycarbonylamino-8-(2-pyridyl)-disulfidyloctanoic acid derivatives as histone deacetylase inhibitors: design, synthesis and molecular modeling study” (Eur J Med Chem, 2012).

The target of assay [1] is Histone deacetylase 1 (Homo sapiens, UniProt Q13547). Kind of assay: Inhibition of human HDAC1 in presence of dithiothreitol by HDAC fluorescent assay.
Assay [2] concerns MCF7. Kind of assay: Antiproliferative activity against human MCF7 cells after 48 hrs by MTT assay. In kind it is functional, cell-based. As to conditions: MCF7, 48 h. In short, it runs like this:
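MCF-7 cells were grown in DMEM with 10% fetal bovine serum at 37 °C under 5% CO₂, then plated and incubated overnight. Compounds were added as 10-fold serial dilutions. MTT (0.5 mg/mL in serum-free medium) was added for 4 h, formazan was dissolved in DMSO, and absorbance was read at 570 nm. IC₅₀ was determined in triplicate, with at least three repeat experiments.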

The target of assay [3] is Histone deacetylase 2 (Homo sapiens, UniProt Q92769). As to the kind of experiment: Inhibition of HDAC2 in human HeLa cell nuclear extracts in presence of dithiothreitol by HDAC fluorescent assay.
Histone deacetylase 2, sequence (Q92769 whole entry): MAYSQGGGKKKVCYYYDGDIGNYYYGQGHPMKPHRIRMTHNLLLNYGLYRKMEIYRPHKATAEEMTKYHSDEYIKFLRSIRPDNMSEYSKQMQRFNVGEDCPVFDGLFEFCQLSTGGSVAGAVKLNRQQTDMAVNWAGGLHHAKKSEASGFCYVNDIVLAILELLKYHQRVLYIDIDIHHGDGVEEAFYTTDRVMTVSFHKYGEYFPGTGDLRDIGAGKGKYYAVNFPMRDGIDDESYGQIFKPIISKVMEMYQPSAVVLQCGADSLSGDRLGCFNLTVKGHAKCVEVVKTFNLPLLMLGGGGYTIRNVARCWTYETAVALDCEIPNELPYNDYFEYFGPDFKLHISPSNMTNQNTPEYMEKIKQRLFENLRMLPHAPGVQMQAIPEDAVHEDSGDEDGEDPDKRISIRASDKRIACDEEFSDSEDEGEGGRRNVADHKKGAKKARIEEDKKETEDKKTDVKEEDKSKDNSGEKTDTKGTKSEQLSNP

Structures are written as SMILES.

Histone deacetylase 1, sequence (Q13547 whole entry): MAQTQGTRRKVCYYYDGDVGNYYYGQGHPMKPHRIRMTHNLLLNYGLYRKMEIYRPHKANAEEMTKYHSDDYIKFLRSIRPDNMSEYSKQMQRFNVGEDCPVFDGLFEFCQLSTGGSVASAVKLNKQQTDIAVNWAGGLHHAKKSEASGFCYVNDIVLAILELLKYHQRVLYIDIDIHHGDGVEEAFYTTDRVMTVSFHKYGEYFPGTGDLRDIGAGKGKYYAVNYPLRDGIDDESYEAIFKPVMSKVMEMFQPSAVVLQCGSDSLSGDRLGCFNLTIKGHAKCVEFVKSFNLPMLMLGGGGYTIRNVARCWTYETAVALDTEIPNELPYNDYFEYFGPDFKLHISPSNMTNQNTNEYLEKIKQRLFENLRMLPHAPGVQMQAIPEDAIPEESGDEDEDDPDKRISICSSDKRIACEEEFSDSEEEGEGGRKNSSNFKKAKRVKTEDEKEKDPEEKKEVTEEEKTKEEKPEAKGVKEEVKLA

For orientation: IC50 means the concentration that inhibits the measured activity by half. Consider `O=C(N[C@@H](CCCCCCSSc1ccccn1)C(=O)OCc1ccc(-c2ccccc2)cc1)OCc1ccccc1`, for which the 50% inhibitory concentration (IC50) in assay [1] came to 0.0641 µM; in assay [2], 15.6 µM; in assay [3], 0.0407 µM.
For `O=C(N[C@@H](CCCCCCSSc1ccccn1)C(=O)Nc1cccc2ccccc12)OCc1ccccc1`, in that order: 0.0652 µM, 15.3 µM and 0.0382 µM.
For `O=C(N[C@@H](CCCCCCSSc1ccccn1)C(=O)NC1CCCCC1)OCc1ccccc1`, in that order: 0.0669 µM, 19.6 µM and 0.0441 µM.
Consider `O=C(N[C@@H](CCCCCCSSc1ccccn1)C(=O)Nc1nc(-c2ccccc2)cs1)OCc1ccccc1`, for which the IC50 in assay [1] was determined as 0.0051 µM; in assay [2] it was 3.2 µM; in assay [3] it was 0.0039 µM.
For `O=C(N[C@@H](CCCCCCSSc1ccccn1)C(=O)Nc1ccccc1-c1ccccc1)OCc1ccccc1`, in that order: 0.0712 µM, 20.8 µM and 0.0452 µM.
Consider `O=C(N[C@@H](CCCCCCSSc1ccccn1)C(=O)Nc1ccc(-c2ccccc2)cc1)OCc1ccccc1`, for which the IC50 is 0.0709 µM in assay [1], 18.1 µM in assay [2] and 0.0466 µM in assay [3].
For `O=C(N[C@@H](CCCCCCSSc1ccccn1)C(=O)NC1c2ccccc2-c2ccccc21)OCc1ccccc1`, in that order: 0.0682 µM, 17.2 µM and 0.0481 µM.
For `O=C(N[C@@H](CCCCCCSSc1ccccn1)C(=O)OCC1c2ccccc2-c2ccccc21)OCc1ccccc1`, the half-inhibitory concentration (IC50) in assay [1] turned out to be 0.0076 µM; in assay [2], 3.5 µM; in assay [3] it was 0.0052 µM.
The corresponding values for `O=C(N[C@@H](CCCCCCSSc1ccccn1)C(=O)OCc1ccc([N+](=O)[O-])cc1)OCc1ccccc1` are 0.0644 µM, 16.9 µM and 0.0455 µM.
For `O=C(N[C@@H](CCCCCCSSc1ccccn1)C(=O)OCc1cccc([N+](=O)[O-])c1)OCc1ccccc1`, in that order: 0.0667 µM, 15.2 µM and 0.0485 µM.
Consider `O=C(N[C@@H](CCCCCCSSc1ccccn1)C(=O)OCc1ccc2ccccc2c1)OCc1ccccc1`, for which the IC50 is 0.0652 µM in assay [1], 14.8 µM in assay [2] and 0.0403 µM in assay [3].
As for `O=C(N[C@@H](CCCCCCSSc1ccccn1)C(=O)OCc1cccc2ccccc12)OCc1ccccc1`, the IC50 was found to be 0.0647 µM in assay [1], 15.3 µM in assay [2] and 0.0396 µM in assay [3].
On to `O=C(N[C@@H](CCCCCCSSc1ccccn1)C(=O)OCc1c2ccccc2cc2ccccc12)OCc1ccccc1`, for which the IC50 was found to be 0.0592 µM in assay [1], 14 µM in assay [2] and 0.0436 µM in assay [3].
`CC(/C=C/C(=O)NO)=C\[C@@H](C)C(=O)c1ccc(N(C)C)cc1` [TRICHOSTATIN] displayed a half-inhibitory concentration (IC50) in assay [2] of 1.7 µM.
